Compound activity from PubChem BioAssay.
S100A4 MyoIIA: inhibitors of S100A4-myosin IIA peptide binding, primary screen, biochemical, fluorescence polarization, TAMRA-MyoIIA peptide; inhibition, % at 10.7 µM; hit rate 0.14% among 360,000; AID 652163, 2013;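 active means mean inhibition of at least 70% across replicates, with every replicate also reaching that level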
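Assay system: human S100A4 monomer with TAMRA-labelled myosin IIA peptide / Buffer or medium: Calcium-containing HEPES buffer, pH 7.2 / Reagent: TAMRA-labelled myosin IIA heavy-chain peptide probe, 5 nM / Compound: one dose per compound / Timing: polarization read 5 min after assay mix addition, stable 5–60 min / Benchmarks: neutral control DMSO, positive control TFP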
GSIS activator: GLuc luminescence reporter in INS-1E cells, primary screen for activators of glucose-dependent secretion of insulin; INS-1E GLuc reporter insulin secretion, 2-3 h; activation, % at 16.6 µM; hit rate 0.61% among 370,000; AID 743287, 2014;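 active means lowest replicate activation of at least 40%, so every replicate reaches that level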;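 further: 0% = median of neutral control wells and 100% = median of IBMX positive control wells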
RAD52 anneal inh: RAD52 DNA annealing inhibitors, primary screen, biochemical, FRET, single point, set 2 | inhibition, % at 18.7 µM | recombinant RAD52 DNA annealing, FRET fluorescence | hit rate 0.46% among 360,000 | AID 651710, 2012;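 active means every replicate showing at least 50% inhibition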
Target sequence (P43351 whole entry, looked up): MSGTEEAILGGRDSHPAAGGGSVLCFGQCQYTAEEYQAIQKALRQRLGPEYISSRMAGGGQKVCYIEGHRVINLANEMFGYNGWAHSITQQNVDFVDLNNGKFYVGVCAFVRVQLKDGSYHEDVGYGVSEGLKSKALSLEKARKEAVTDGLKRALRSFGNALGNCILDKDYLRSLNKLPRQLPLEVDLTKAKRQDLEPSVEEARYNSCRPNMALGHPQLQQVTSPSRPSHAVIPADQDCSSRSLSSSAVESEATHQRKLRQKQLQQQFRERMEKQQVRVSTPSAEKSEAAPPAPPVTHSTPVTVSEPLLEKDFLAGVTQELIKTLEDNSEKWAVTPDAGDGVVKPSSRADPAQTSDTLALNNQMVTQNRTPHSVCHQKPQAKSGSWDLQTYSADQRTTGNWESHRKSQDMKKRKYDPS
MLL AF4-AF9 inh: inhibitors of AF4 peptide binding to AF9, primary screen, biochemical, AlphaScreen, biotin-AF4 peptide, FLAG-AF9, single point | AID 651704, 2012 | hit rate 0.47% among 350,000 | inhibition, % at 10 µM;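 active means every replicate reaching a set inhibition limit, whatever the replicate mean, cut at about 25% in these data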;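 further: 0% = plate neutral control median and 100% = total signal loss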
ERAP1 HTS inh: human ERAP1 aminopeptidase inhibitors, primary screen, biochemical, single point, plate reader; Endoplasmic reticulum aminopeptidase 1 (Homo sapiens), Q9NZ08; recombinant ERAP1, Leu-AMC fluorescence, 60 min; inhibition, % at 10.7 µM; hit rate 0.15% among 340,000;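 active means mean replicate inhibition of at least 30%, or all replicates individually reaching that 30% level; inactive means mean below 30% and not every replicate reaching it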;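 further: 0% = neutral control wells and 100% = L-leucinethiol positive control wells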
RAD52 DNA ctr: DNA-binding compounds via dye displacement, dose response, artefact control for RAD52 inhibitor project, biochemical, fluorescence polarization, cherry-pick; AID 652128, 2013; Salmon sperm DNA/acridine orange FP displacement; hit rate 8% among 1,000; shares compounds with RAD52 anneal inh; AC50, µM;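 active means fitted half-maximal concentration for signal loss at or below twice the highest dose tested, in every separate run, actives reach about 64 µM in these data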
Numbers without * were called inactive. A selection: hits, their analogues and other compounds. The true share with any hit is near 1.5%.

How did Cc1cc(C(C)(C)CC(C)(C)C)ccc1OCCOCC[N+](C)(C)Cc1ccccc1 do in these assays?
S100A4 MyoIIA: 3; GSIS activator: 333*; RAD52 anneal inh: 91*; MLL AF4-AF9 inh: 22; ERAP1 HTS inh: 22; RAD52 DNA ctr: inconclusive

Results for O=C(Nc1cccc(C(=O)Nc2cccc(Br)c2)c1)c1ccccc1 ?
S100A4 MyoIIA: -1; GSIS activator: -5; RAD52 anneal inh: 94*; MLL AF4-AF9 inh: -3; ERAP1 HTS inh: -1; RAD52 DNA ctr: inactive

How did CCOc1cc(CNc2ccc(N3CCN(C(C)=O)CC3)cc2)cc(Br)c1OC do in these assays?
GSIS activator: 35

Results for Cc1cccn2c(=O)c3cc(C(=O)NCc4ccc(F)cc4)c(=N)n(CCCN4CCOCC4)c3nc12 ?
S100A4 MyoIIA: -6; GSIS activator: 6; RAD52 anneal inh: 20; MLL AF4-AF9 inh: -9; ERAP1 HTS inh: -29

Results for Cc1cccn2c(=O)c3cc(C(=O)NC(C)c4ccccc4)c(=N)n(CCCn4ccnc4)c3nc12 (stereo not given) ?
S100A4 MyoIIA: -3; GSIS activator: 4; RAD52 anneal inh: 68*; MLL AF4-AF9 inh: -30; RAD52 DNA ctr: inactive

Results for Cc1[nH]ccc2cc3nc4ccccc4c3cc12 ?
S100A4 MyoIIA: -5; RAD52 anneal inh: 101*; MLL AF4-AF9 inh: -3; ERAP1 HTS inh: 2; RAD52 DNA ctr: inconclusive

Results for CN(C)CCN(C(=O)c1ccc2ccccc2c1)c1nc2cc3c(cc2s1)OCCO3 ?
S100A4 MyoIIA: -10; GSIS activator: 32; RAD52 anneal inh: 69*; MLL AF4-AF9 inh: 50*; ERAP1 HTS inh: 2; RAD52 DNA ctr: inactive

What do the screens show for `C[C@H](CO)N1C[C@H](C)[C@H](CN(C)Cc2ccncc2)OCCCC[C@H](C)Oc2ccc(NC(=O)Nc3ccc(F)cc3)cc2C1=O`?
GSIS activator: -18

What do the screens show for `C[C@H](CO)N1C[C@H](C)[C@H](CN(C)C(=O)CC2CC2)Oc2cc(C#CC(C)(C)O)ccc2S1(=O)=O`?
S100A4 MyoIIA: -14; GSIS activator: 6; RAD52 anneal inh: -2; MLL AF4-AF9 inh: -3; ERAP1 HTS inh: 4

What do the screens show for `CC(C)C(=O)Nc1ccc(-c2nc3cccnc3o2)cc1`?
GSIS activator: 13

Results for CCc1ccc2nc3nc(C)cc(C)c3c(N)c2c1 ?
S100A4 MyoIIA: -5; GSIS activator: -5; RAD52 anneal inh: 83*; MLL AF4-AF9 inh: -43; ERAP1 HTS inh: -314; RAD52 DNA ctr: inactive

What do the screens show for `COc1cc(/C=C2\SC(=S)N(NS(=O)(=O)c3ccccc3)C2=O)cc(OC)c1OC`?
S100A4 MyoIIA: 3; GSIS activator: -12; RAD52 anneal inh: -14; MLL AF4-AF9 inh: -4; ERAP1 HTS inh: 10
